Assay outcomes: PubChem BioAssay, The Scripps Research Institute Molecular Screening Center
In the library only some 3.3% were active in any assay of this set; here they are far more common.
PRMT1 FP inh – PRMT1 methyltransferase inhibitors, primary screen, biochemical, fluorescence polarization; inhibition, % at 2.79 µM; Protein arginine N-methyltransferase 1 (Homo sapiens), Q99873; recombinant PRMT1, activity-based probe fluorescence polarization; 370,000 tested, 1.3% active;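 active = inhibition above about 21% made by adding two undisclosed values, limit read from the data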
mABHD4 FP – ABHD4 inhibitors, primary screen, biochemical, fluorescence polarization, mouse; 370,000 tested, 0.54% active; inhibition, % at 8.92 µM; purified mABHD4, FP-Rh probe fluorescence polarization; AID 720543, 2013;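 active = inhibition exceeding the mean over every tested compound plus 3 SD, cut at about 30% in these data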;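 also: 0% = plate median of compound wells and 100% = S159A mutant with DMSO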
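Assay system: mouse ABHD4 enzyme, wild type / Also added: fluorescent activity-based probe FP-Rh / Doses: single nominal dose of 8.92 µM, 0.89% DMSO final / Timing: 45 min compound pre-incubation plus 60 min probe step, 25 °C / Signal: FP readout, ex 525 nm / em 598 nm / Control set: S159A mutant/DMSO as 100%, compound-well median as 0%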
TCR-CD3 inh – inhibitors of human TCR-CD3 interaction, primary screen, biochemical, fluorescence, TAMRA-labeled TCR probe | inhibition, % at 9.4 µM | 360,000 tested, 0.37% active | AID 651800, 2012; in the data active = inhibition above about 19%;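 also: recombinant mutant TCR 2C K166C tagged with TAMRA read by polarization; 0% = receptor in buffer alone and 100% = receptor with positive control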
rCAG binder – binders of r(CAG) RNA repeats, primary screen, biochemical, fluorescence. r(CAG) RNA repeat, TO-PRO-1 dye displacement fluorescence. inhibition, % at 3 µM. 370,000 tested, 1.3% active;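 active = inhibition above the plate cutoff, the mean of all test compounds on that plate plus 3 SD, cut at about 35% in these data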;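 also: 0% = DMSO alone and 100% = 100 µM mitoxantrone as full dye displacement; higher means more dye released from RNA so lower well fluorescence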
SIAE primary – human SIAE inhibitors, primary screen, biochemical, fluorescence polarization, FP-Rh probe, 1536-well HTS; 370,000 tested, 0.69% active; SIAE FP-Rh probe binding; AID 1053197, 2014; inhibition, % at 9.66 µM;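 active = inhibition above a cutoff: mean of compounds within the control limits plus 3 SD of those, cut at about 17% in these data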;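 also: 0% = plate median of compound wells and 100% = probe without SIAE protein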
Target sequence (Q9HAT2 whole entry, looked up): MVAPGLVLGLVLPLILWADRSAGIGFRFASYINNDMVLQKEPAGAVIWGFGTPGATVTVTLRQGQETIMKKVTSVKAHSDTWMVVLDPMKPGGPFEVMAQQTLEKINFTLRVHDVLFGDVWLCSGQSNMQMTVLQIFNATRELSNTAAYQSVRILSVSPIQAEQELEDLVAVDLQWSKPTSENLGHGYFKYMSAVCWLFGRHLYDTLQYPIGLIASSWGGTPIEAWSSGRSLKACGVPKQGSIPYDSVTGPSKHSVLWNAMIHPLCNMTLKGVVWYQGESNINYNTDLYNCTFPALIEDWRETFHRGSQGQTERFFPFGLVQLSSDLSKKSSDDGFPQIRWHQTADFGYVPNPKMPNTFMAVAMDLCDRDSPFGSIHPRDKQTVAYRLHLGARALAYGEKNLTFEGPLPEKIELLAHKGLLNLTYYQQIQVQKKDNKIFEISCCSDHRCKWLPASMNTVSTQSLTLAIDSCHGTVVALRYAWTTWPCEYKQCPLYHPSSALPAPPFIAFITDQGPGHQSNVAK
rCAG binder conf – small molecules binding CAG repeat RNA – biochemical, fluorescence, confirmation | 4,300 tested, 70% active | AID 652065, 2013 | r(CAG) RNA repeat, TO-PRO-1 dye displacement fluorescence | shares compounds with rCAG binder | inhibition, % at 3 µM;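 active = inhibition above a per-plate cutoff, the mean inhibition of sample wells plus 3 SD, cut at about 35% in these data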;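 also: loss of TO-PRO-1 fluorescence as compound displaces dye from 1x1 AA loop RNA; 0% = DMSO only wells and 100% = 100 µM mitoxantrone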
dCAG dye counter – displacement of TO-PRO-1 from CAG DNA duplex, counter-screen for rCAG RNA repeat binder project, biochemical, fluorescence, TO-PRO-1 dye, d(CAG) DNA oligo. inhibition, % at 3 µM. d(CAG) DNA oligo TO-PRO-1 dye displacement. shares compounds with rCAG binder. 4,300 tested, 94% active. AID 652068, 2013;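 active = inhibition above its plate's cutoff, the mean test-well inhibition plus 3 SD, cut at about 4.8% in these data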;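 also: 0% = DNA dye mix with DMSO and 100% = 100 µM mitoxantrone; hits displace the dye from DNA and so lower well fluorescence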
* hit, by the source's call; · = no result given.

SMILES	PRMT1 FP inh	mABHD4 FP	TCR-CD3 inh	rCAG binder	SIAE primary	rCAG binder conf	dCAG dye counter
CCOC(=O)C1(Cc2cccc(OC)c2)CCCN(C(=O)CCN2CCCO2)C1 (stereo unspecified)	-1.3	0.6	-0.1	-9.6	-0.6	·	·
CCOc1ccc(NC(=S)NNC(=O)c2cc(Br)ccc2Cl)cc1	-3.5	3.7	-4.0	37.8*	7.1	29.9	8.8*
O=C(O)CC/C(=C\c1ccc(Cl)c([N+](=O)[O-])c1)c1nc2ccccc2s1	2.4	-6.8	-1.6	38.7*	-7.5	41.1*	10.1*
O=C(Nc1cc(Br)ccc1O)c1cc(-c2ccco2)on1	8.2	-15.7	-0.2	42.5*	-5.0	42.0*	19.1*
O=C(/C=C/c1ccc(O)c([N+](=O)[O-])c1)c1ccc2ccccc2c1	-2.0	21.1	6.7	42.3*	-14.9	77.9*	39.2*
CCOC(=O)C1=C(c2ccccc2)N=c2sc(=Cc3cc(OC)c(OC)c(OC)c3)c(=O)n2C1c1cccs1 (stereo unspecified)	7.3	-0.3	8.4	12.5	-4.8	·	·
CCOC(=O)N1CCN(C(=O)C[C@H]2C[C@@]3(C(=O)OC)C(=C[C@H](COCc4ccccc4)O[C@@H]3C)N(Cc3ccc(Cl)cc3Cl)C2=O)CC1	2.6	-5.2	·	8.7	-0.1	·	·
O=C(OCC#CCSc1nnc(-c2cccc3ccccc23)o1)C1CCCC1	1.2	1.8	·	·	4.4	·	·
COC(=O)c1ccc(N2NC(=O)/C(=C/c3cc(OC)c(O)c(OC)c3)C2=O)cc1	9.6	23.2	-12.2	41.7*	-5.5	15.3	4.6*
COc1cc(OC)cc(C(=O)NNC(=S)Nc2ccccc2OC)c1	1.9	5.2	-8.6	12.4	2.4	·	·
O=C(O)CC/C(=N\Nc1ccc(S(=O)(=O)N2CCOCC2)cc1[N+](=O)[O-])c1cccs1	-2.3	20.5	1.5	55.7*	-1.2	58.5*	23.5*
CC(C)c1ccc(C2c3[nH]c4ccccc4c3C[C@H]3C(=O)N(c4ccccc4C(=O)N4CCC(C(=O)O)CC4)C(=O)N23)cc1 (stereo partly specified)	1.8	-3.3	4.1	42.0*	-12.8	61.4*	21.4*
COc1cccc(-c2ccc(NC(=O)C3CCCN(CCCn4nc(C)cc4C)C3)cc2)c1 (stereo unspecified)	-1.5	8.6	-1.2	-3.3	1.2	·	·
O=C1CSc2ccc(C(=O)Nc3cccc(S(=O)(=O)Nc4ccc(Br)cc4)c3)cc2N1	21.5*	-211.4	11.3	39.1*	-192.6	45.3*	15.3*
COc1ccc(-n2c(SC/C=C/c3ccccc3)nnc2-c2cccs2)cc1	-1.1	-12.8	·	4.5	-0.3	·	·
C=CCCC(=O)N[C@H]1CC[C@@]23CCCN2C(=O)CCC[C@H]3[C@H]1CCC	-2.3	0.2	·	·	-9.1	·	·
Cc1ccc(OS(=O)(=O)c2ccccc2)c(/C=N/N=C2\NC(=O)C(C)S2)c1 (stereo unspecified)	-2.0	-1.2	6.0	36.3*	3.0	46.1*	12.8*
CCOC(=O)c1ccc(NC(=O)c2ncn3c2C(=O)NC[C@@H]3C)cc1	-1.5	1.6	4.5	6.9	-14.2	·	·
Cc1ccc(S(=O)(=O)CCC(=O)OCC(=O)c2cc(C)ccc2C)cc1	1.5	2.2	-5.9	-3.5	-0.3	·	·
Cc1cc(/C=C2\SC(=O)NC2=O)c(C)n1-c1ccc(N2CCOCC2)cc1	1.7	3.8	5.3	12.8	0.0	·	·
S=c1[nH]nc(-c2cc(-c3ccccc3)n[nH]2)n1/N=C/C=C/c1ccco1	12.4	15.4	15.7	41.5*	9.3	50.9*	23.6*
COc1ccccc1Cc1c(-c2cccc(Br)c2)nc2ccc(Br)cn12	-0.3	4.6	-1.4	53.6*	7.5	15.1	7.3*
O=C(O)CSc1cc(C(=O)c2ccccc2O)cn2c(=O)c3c4c(sc3nc12)CCCC4	5.2	-15.2	-0.8	46.8*	-17.8	85.2*	61.1*
COC(=O)c1sc2nc(-c3ccco3)ccc2c1N	55.3*	20.9	5.7	50.2*	10.0	22.6	11.7*
CCOC(=O)NC(=O)COC(=O)c1ccc(Sc2ncn[nH]2)c([N+](=O)[O-])c1	1.1	7.8	-4.7	4.3	5.2	·	·
SMILES	PRMT1 FP inh	mABHD4 FP	TCR-CD3 inh	rCAG binder	SIAE primary	rCAG binder conf	dCAG dye counter
N#C/C(=C\c1ccncc1)c1nc2ccccc2o1	1.8	-2.1	0.0	6.6	-6.8	·	·
CCn1c(C)c(C(C)=O)c(N2CCN(C(c3ccccc3)c3ccccc3)CC2)nc1=S	-0.7	6.6	-0.4	-5.3	-4.8	·	·
CSC1=NSC2=NC(=O)/C(=C\c3ccc(OC(=O)c4ccco4)cc3)C(=N)N12	-3.8	-8.1	-0.1	37.7*	-11.9	42.8*	13.3*
COc1ccccc1-n1c(SCC(=O)Nc2ccccc2C)nc(O)cc1=O	5.1	-33.4	5.3	39.8*	-9.2	6.9	5.9*
C#CCNC(=O)C[C@H]1C[C@@]2(C(=O)OC)C(=C[C@H](COCc3ccccc3)O[C@@H]2C)N(CCCCCCCC)C1=O	0.0	-6.5	·	4.2	0.0	·	·
Cc1ccc(S(=O)(=O)N(C)c2ccc(OCC(=O)Nc3nc4c(ccc5ccccc54)s3)cc2)cc1	-1.2	-2.1	-9.2	14.1	-15.4	·	·
Oc1csc(Cc2nc(-c3ccc4ccccc4c3)cs2)n1	3.5	27.2	-4.3	35.6*	-9.4	32.0	17.9*
Cc1cc(Nc2ccccc2)nc(NCc2ccccc2)n1	-0.1	21.5	-4.3	3.9	-5.2	·	·
COc1ccc(CN2C[C@]3(C=C4CCCCC4n4c(=O)n(-c5ccccc5)c(=O)n43)N=C2NC(=O)c2ccccc2)c(OC)c1 (stereo partly specified)	-0.5	-3.5	·	52.0*	4.7	49.7*	20.6*
Clc1ccc(CN(Cc2ccc(Cl)cc2)c2nn[nH]n2)cc1	4.8	3.7	-4.3	38.6*	-6.9	27.3	5.4*
Cc1ccc(S(=O)(=O)N(CCc2ccccc2)CC(=O)N2CCOCC2)cc1	2.5	3.1	·	2.4	-2.4	·	·
